Experiments:
Homo sapiens [1] = species: Homo sapiens; test: Relative cytotoxicity against Human bone marrow samples; Value is in range, activity expressed as IC50; assay type: functional
Summary of the method: (§1)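 Second-stage assay on HL-60 (5 × 10^4/well) and soybean-agglutinin-negative mononuclear marrow cells (5 × 10^5/well) from six healthy donors. Four wells per concentration, 48 h at 37 °C, then [125I]iododeoxyuridine plus fluorodeoxyuridine for 18 h. Inhibition from fractional uptake decrease; IC50/IC90 by median-effect equation. Ranges are antilog(mean log ± 2SD); ratios use mean antilogs.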

CHO [2] = test: Cytotoxic activity against solid tumor, CHO (Chinese hamster ovaric carcinoma) Concentration of agent required to reduce cell viability by 50%; assay type: functional, cell-based; conditions: Cricetulus griseus
Summary of the method: (§2)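 Modified MTT assay. Cells seeded per well with graded drug: CHO 2.5 × 10^3, B16 5 × 10^3, P388 and LLC 10^4, HL-60 and LoVo 5 × 10^4. After 68 h, MTT (2.5 mg/mL) added for 4 h at 37 °C. Formazan dissolved in DMSO and A550 read. Inhibition taken as fractional A550 decrease vs control. IC50/IC90 from Chou's median-effect equation.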

[3] = Ratio of antilog(mean log IC90 in bone marrow sample) and antolog(mean log IC90) in HL-60); assay type: functional; summary of the method: as §1
[4] = test system: Lewis lung carcinoma cell line; test: Cytotoxic activity against solid tumor LLC(Lewis lung carcinoma), concentration of agent required to reduce cell viability by 50%; assay type: functional, cell-based; conditions: Mus musculus; summary of the method: as §2
[5] = Ratio of antilog(mean log IC50 in bone marrow sample) and antolog(mean log IC90) in HL-60); assay type: functional; summary of the method: as §1
P388 [6] = test: Cytotoxic activity Murine Lymphocytic Leukemia P388 Concentration of agent required to reduce cell viability by 90%; assay type: functional; conditions: Mus musculus; summary of the method: as §2
P388 [7] = test: In vivo antitumor activity against Murine P388 Leukemia at 20 mg/kg dose;(Median survival time of treated mice)/(median survival time of controls) x100; assay type: functional, Mus musculus
Summary of the method: (§3)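 Female BD2F1 mice (8 weeks, 20-22 g), eight per group, given 10^5 P388 cells ip on day 0. From 24 h later, drug was given ip once daily for 9 days as a micronized suspension in 0.5% carboxymethylcellulose. Deaths were recorded daily over a 33-day study. %T/C = median survival time of treated / median survival time of controls × 100; >125 taken as significant.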

Homo sapiens [8] = species: Homo sapiens; test: Relative cytotoxicity against Human bone marrow samples; Value is in range, activity expressed as IC90; assay type: functional; summary of the method: as §1
HL-60 [9] = test: Relative cytotoxicity against Human promyelocytic Leukemia(HL-60) cells; Value is in range, activity expressed as IC50; assay type: functional, cell-based; summary of the method: as §1
HL-60 [10] = test: Cytotoxic activity against Human promyelocytic Leukemia HL-60 Concentration of agent required to reduce cell viability by 50%; assay type: functional, cell-based; summary of the method: as §2
B16 [11] = test: Cytotoxic activity against solid tumor, B16 (murine melanoma) Concentration of agent required to reduce cell viability by 50%; assay type: functional, cell-based; conditions: Mus musculus; summary of the method: as §2
LoVo [12] = test: Cytotoxic activity against solid tumor, LoVo, (human colon adenocarcinoma) Concentration of agent required to reduce cell viability by 50%; assay type: functional, cell-based; summary of the method: as §2
LoVo [13] = test: Cytotoxic activity against solid tumor, LoVo, (human colon adenocarcinoma) Concentration of agent required to reduce cell viability by 90%; assay type: functional; summary of the method: as §2
B16 [14] = test: Cytotoxic activity against solid tumor, B16 (murine melanoma) Concentration of agent required to reduce cell viability by 90%; assay type: functional; conditions: Mus musculus; summary of the method: as §2
[15] = Ratio of antilog(mean log IC50 in bone marrow sample) and antolog(mean log IC50) in HL-60); assay type: functional; summary of the method: as §1
HL-60 [16] = test: Relative cytotoxicity against Human promyelocytic Leukemia(HL-60) cells; Value is in range, activity expressed as IC90; assay type: functional; summary of the method: as §1
P388 [17] = test: Cytotoxic activity against Murine Lymphocytic Leukemia P388 Concentration of agent required to reduce cell viability by 50%; assay type: functional, cell-based; conditions: Mus musculus; summary of the method: as §2
CHO [18] = test: Cytotoxic activity against solid tumor, CHO (Chinese hamster ovaric carcinoma) Concentration of agent required to reduce cell viability by 90%; assay type: functional; conditions: Cricetulus griseus; summary of the method: as §2
[19] = test system: Lewis lung carcinoma cell line; test: Cytotoxic activity against solid tumor LLC(Lewis lung carcinoma), concentration of agent required to reduce cell viability by 90%; assay type: functional; conditions: Mus musculus; summary of the method: as §2
P388 [20] = test: In vivo antitumor activity against Murine P388 Leukemia at 6.67 mg/kg dose;(Median survival time of treated mice)/(median survival time of controls) x100; assay type: functional, Mus musculus; summary of the method: as §3
P388 [21] = test: In vivo antitumor activity against Murine P388 Leukemia at 60 mg/kg dose;(Median survival time of treated mice)/(median survival time of controls) x100; assay type: functional, Mus musculus; summary of the method: as §3
HL-60 [22] = test: Cytotoxic activity against Human promyelocytic Leukemia HL-60 Concentration of agent required to reduce cell viability by 90%; assay type: functional; summary of the method: as §2
P388 [23] = test: Cytotoxic activity against murine lymphocytic leukemia P388 concentration of agent required to reduce cell viability by 50%; assay type: functional, cell-based; conditions: Mus musculus; summary of the method: as §2
P388 [24] = test: Cytotoxic activity against murine lymphocytic leukemia P388 concentration of agent required to reduce cell viability by 90%; assay type: functional; conditions: Mus musculus; summary of the method: as §2
HL-60 [25] = test: Cytotoxic activity against human promyelocytic leukemia HL-60 concentration of agent required to reduce cell viability by 50%; assay type: functional, cell-based; summary of the method: as §2
HL-60 [26] = test: Cytotoxic activity against human promyelocytic leukemia HL-60 concentration of agent required to reduce cell viability by 90%; assay type: functional; summary of the method: as §2

Row | Structure (SMILES) | IC50 (CHO [2]) | IC50 [4] | IC90 (P388 [6]) | IC50 (HL-60 [10]) | IC50 (B16 [11]) | IC50 (LoVo [12]) | IC90 (LoVo [13]) | IC90 (B16 [14]) | IC50 (P388 [17]) | IC90 (CHO [18]) | IC90 [19] | IC90 (HL-60 [22]) | IC50 (P388 [23]) | IC90 (P388 [24]) | other results
1 | CCn1c2cc(N3CCN(C)CC3)c(N)cc2c(=O)c2c(O)cc(O)cc21 | 5.8 µM | 11 µM | 13 µM | 23 µM | 9.9 µM | 17 µM | 47 µM | 19 µM | 4.6 µM | 19 µM | 17 µM | 34 µM | – | – | IC50 (Homo sapiens [1]): 3.27 µM; Ratio [3]: 0.5; Ratio [5]: 0.1; T/C (P388 [7]): 116%; IC90 (Homo sapiens [8]): 20.3 µM; IC50 (HL-60 [9]): 27.7 µM; Ratio [15]: 0.1; IC90 (HL-60 [16]): 42.6 µM; T/C (P388 [20]): 115%; T/C (P388 [21]): 132%
2 | CCN(CC)CCn1c2cc(OC)c(N)cc2c(=O)c2c(O)cc(O)cc21 | 5.6 µM | 10 µM | 5.9 µM | 8.2 µM | 3.4 µM | 11 µM | 36 µM | 11 µM | 2.8 µM | 20 µM | 32 µM | 27 µM | – | – | –
3 | CCN(CC)CCn1c2cc(N3CCN(C)CC3)c(N)cc2c(=O)c2c(O)cc(O)cc21 | 7.1 µM | 24 µM | 13 µM | 11 µM | 16 µM | 17 µM | 21 µM | 23 µM | 7.2 µM | 16 µM | 35 µM | 19 µM | – | – | –
4 | CCN(CC)c1cc2c(cc1N)c(=O)c1c(O)cc(O)cc1n2CC | – | – | 50 µM | 24 µM | – | – | – | – | 24 µM | – | – | 58 µM | – | – | –
5 | CCn1c2cc(N3CCSCC3)c(N)cc2c(=O)c2c(O)cc(O)cc21 | – | – | > 100 µM | – | – | – | – | – | > 100 µM | – | – | – | – | – | –
6 | CCn1c2cc(Cl)c(N)cc2c(=O)c2c(O)cc(OC)cc21 | – | – | – | – | – | – | – | – | – | – | – | – | 16 µM | > 100 µM | –
7 | CCN(CC)CCn1c2cc(N3CCSCC3)c(N)cc2c(=O)c2c(O)cc(O)cc21 | – | – | 19 µM | – | – | – | – | – | 8.8 µM | – | – | – | – | – | –
8 | CCN(CC)CCn1c2cc(Cl)c(N)cc2c(=O)c2c(OC)cc(OC)cc21 | – | – | – | – | – | – | – | – | – | – | – | – | 4.3 µM | 14 µM | IC50 (HL-60 [25]): 8.6 µM; IC90 (HL-60 [26]): 29 µM
9 | CCN(CC)CCNc1cc2c(cc1N)c(=O)c1c(O)cc(O)cc1n2CC | 8.1 µM | 25 µM | 11 µM | 19 µM | 10 µM | 19 µM | 30 µM | 38 µM | 4.3 µM | 17 µM | 46 µM | 46 µM | – | – | –
10 | CCn1c2cc(Cl)c(N)cc2c(=O)c2c(OC)cc(OC)cc21 | – | – | – | – | – | – | – | – | – | – | – | – | 14 µM | 33 µM | IC50 (HL-60 [25]): 16 µM; IC90 (HL-60 [26]): 62 µM
11 | CCN(CC)CCn1c2cc(N3CCN(C)CC3)c(N)cc2c(=O)c2c(OC)cc(OC)cc21 | – | – | – | – | – | – | – | – | – | – | – | – | 3.4 µM | 5.8 µM | IC50 (HL-60 [25]): 8.3 µM; IC90 (HL-60 [26]): 17 µM
12 | CCn1c2cc(N3CCCC3)c(N)cc2c(=O)c2c(O)cc(O)cc21 | – | – | > 100 µM | – | – | – | – | – | > 100 µM | – | – | – | – | – | –

— ChEMBL document CHEMBL1132240, “Design and synthesis of modified quinolones as antitumoral acridones” (J Med Chem, 1999)
